Screening results (PubChem)
FLuc inhib CS: counter-screen for luciferase assay inhibitors: firefly luciferase inhibition | P08659 | ATPLite firefly luciferase biochemical luminescence, 10 min | inhibition, % at 10 µM | hit rate 1.5% among 200,000 | AID 1006;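 active = inhibition above about 50% when tested at 10 µM, limit read from the data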
Target sequence (P08659 whole entry, looked up): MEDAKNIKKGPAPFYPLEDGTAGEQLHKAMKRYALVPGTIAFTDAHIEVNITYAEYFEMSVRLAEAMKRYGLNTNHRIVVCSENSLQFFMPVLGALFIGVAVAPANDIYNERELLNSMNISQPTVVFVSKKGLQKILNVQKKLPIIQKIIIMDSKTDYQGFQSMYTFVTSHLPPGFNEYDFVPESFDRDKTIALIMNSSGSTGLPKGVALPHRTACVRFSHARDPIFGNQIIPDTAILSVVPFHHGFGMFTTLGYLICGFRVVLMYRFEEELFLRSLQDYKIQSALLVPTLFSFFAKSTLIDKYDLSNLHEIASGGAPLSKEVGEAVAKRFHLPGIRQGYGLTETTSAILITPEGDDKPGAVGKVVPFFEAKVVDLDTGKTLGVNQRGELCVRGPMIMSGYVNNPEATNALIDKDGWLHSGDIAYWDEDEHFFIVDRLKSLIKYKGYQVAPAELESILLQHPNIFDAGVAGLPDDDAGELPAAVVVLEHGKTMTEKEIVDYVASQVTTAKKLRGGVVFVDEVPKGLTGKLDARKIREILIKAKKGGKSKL
APP 5'UTR act: activates APP 5'UTR luciferase reporter; SH-SY5Y APP 5'UTR luciferase reporter, luminescence; zero percent = DMSO vehicle wells; activation, % at 2 µM; hit rate 1% among 190,000;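 active = activation above a set limit, based on mean plus 3 SD of controls, cut at about 140% in these data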
NF-kB expr up: raises NF-kB expression in human neuronal cells; NF-kB reporter expression; hits give high values; fold change at 12.5 µM; hit rate 1.6% among 190,000; AID 1239; in the data active = fold change above about 3.3
STAT1 act: increases IFN-gamma driven STAT1 reporter signal | activation (% of control), % at 5.5 µM | NIH 3T3 STAT1-luciferase reporter, luminescence; 100% = IFN-gamma alone, no compound | hit rate 2.6% among 200,000;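 active = activation above the screen-wide mean activation plus 3 SD, cut at about 130% in these data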
APP 5UTR inh: APP translation inhibition. SH-SY5Y APP 5'UTR-luciferase reporter, luminescence. inhibition, % at 2 µM. hit rate 0.82% among 190,000. AID 1285;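 active = inhibition above a set limit, derived from the sample mean plus 3 SD, cut at about 45% in these data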
FLuc stim CS: firefly luciferase counter-screen for stimulation assays | P08659 | ATPlite luciferase biochemical, luminescence, 10 min; 0 = ATP-free wells, 1 = DMSO control | activation factor at 10 µM | 200,000 tested, under 10 active | AID 1027;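 active = luciferase activation factor, scaled between plate controls, of at least 2 with compound at 10 µM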
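Material: Luciferase/luciferin reagent mix | Doses: Test compounds dosed from 2 mM stocks in 100% DMSO | Timing: 10 min incubation after luciferase reagent addition, room temperature | Measured by: Luminescence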
STAT1 activ conf: confirmation of STAT1 signaling activators | shares compounds with STAT1 act | NIH 3T3 STAT1-luciferase reporter, IFN-gamma potentiation, luminescence; 100% = IFN-gamma EC80 alone, no compound | activation (% of control), % at 5.7 µM | hit rate 97% among 1,200 | AID 1262;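 active = activation above a set limit carried over from the earlier primary STAT1 screen, cut at about 140% in these data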
NFkB act STAT1ct: NF-kappaB activation in STAT1 activator counter-screen; shares compounds with STAT1 act; activation (% of control), % at 5.7 µM; HEK293T NF-kB luciferase reporter, TNF-alpha stimulated, luminescence; 100% = TNF-alpha with vehicle only; hit rate 43% among 1,200;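 active = activation above the mean of solvent-only control wells plus 3 SD, set per campaign, cut at about 130% in these data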;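 also: TNF-alpha given at a submaximal dose yielding about 80% of full reporter signal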
STAT3 act 2: activates human STAT3, counter-screen to STAT1 activators. shares compounds with STAT1 act. U3A cells STAT3-luciferase reporter, IL-6, luminescence; cells lack STAT1; 100 = IL-6 alone, no compound effect. activation (% of control), % at 5.7 µM. hit rate 46% among 1,200. AID 1316;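 active = activation above the solvent-only control well mean plus 3 SD, set per plate batch, cut at about 110% in these data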;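 also: higher means more STAT3 reporter activation so hits are non-selective activators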
Large screens that a line does not name were inactive (follow-up assays come after a bar, where shown). Hits are enriched below; roughly 4.8% of the tested compounds scored in any of these assays.

O=c1c2ccccc2ncn1-c1ccccc1C(F)(F)F	none
CC(=O)c1cnc2c(-c3ccc(Cl)cc3)cnn2c1C	none
O=C(Nc1ncc(Cc2ccccc2Cl)s1)C1CCCO1 (stereo not given)	NF-kB expr up 3.89, STAT1 act 150.8 | STAT1 activ conf 166.5 | NFkB act STAT1ct 133.9 | STAT3 act 2 148.8
CC1CCN(S(=O)(=O)N2CCC(C(=O)NCc3cccs3)CC2)CC1	none
CC(=O)c1cccc(Nc2ccc(-c3ccccc3F)nn2)c1	STAT1 act 152.1 | STAT1 activ conf 178.8 | NFkB act STAT1ct inactive | STAT3 act 2 inactive
CC(=O)c1ccc(NC(=O)c2ccc(C)c(Br)c2)cc1	APP 5'UTR act 203.0, NF-kB expr up 3.98, STAT1 act 156.1 | STAT1 activ conf 197.6 | NFkB act STAT1ct 139.9 | STAT3 act 2 inactive
Nc1nc(-c2ccc(Cl)cc2)nnc1-c1ccc(Br)cc1	APP 5'UTR act 194, NF-kB expr up 3.8, STAT1 act 165 | STAT1 activ conf 191 | NFkB act STAT1ct 143 | STAT3 act 2 inactive
Cc1c(C(=O)N2CCc3ccccc32)oc2c1C(=O)CC(C)(C)C2	STAT1 act 157.1 | STAT1 activ conf 180.2 | NFkB act STAT1ct 134.4 | STAT3 act 2 113.2
CS(=O)(=O)c1cnc2c(-c3ccc(F)cc3)cnn2c1N	NF-kB expr up 3.51, STAT1 act 161.9 | STAT1 activ conf 188.8 | NFkB act STAT1ct inactive | STAT3 act 2 inactive
CCc1ccc(C(=O)CN2CCSC2=N)cc1	FLuc inhib CS 63.2, NF-kB expr up 7.86, STAT1 act 159.3 | STAT1 activ conf 209.4 | NFkB act STAT1ct 135.8 | STAT3 act 2 inactive
O=C(CSc1nc2ccccc2c(=O)n1-c1ccc(F)cc1F)Nc1ccc2c(c1)CCC2	none
COc1ccccc1C(=O)/C=C/c1ccc(N2CCCCC2)c([N+](=O)[O-])c1	none
CC(=C/c1ccc(C(C)C)cc1)/C=N/NC(=O)c1ccncc1	none
CC1(O)N(CCC(=O)Nc2cccc(F)c2)C(=O)OC12CCCCC2 (stereo not given)	none
O=C1CCCc2nc3c(cc21)C(O)Oc1c-3ccc2ccccc12 (stereo not given)	APP 5'UTR act 157.4, STAT1 act 185.7 | STAT1 activ conf 216.2 | NFkB act STAT1ct 143.5 | STAT3 act 2 inactive
CN(C)CCN1C(=O)NC(C)(c2ccc([N+](=O)[O-])cc2)C1=O (stereo not given)	none
CC(=O)N(C)c1ccc(NS(=O)(=O)c2cc(Cl)ccc2Cl)cc1	none
CCN(Cc1ccccc1)c1ccc(/C=C(\C#N)c2ccccn2)cc1	STAT1 act 167.3 | STAT1 activ conf 196.7 | NFkB act STAT1ct 142.9 | STAT3 act 2 113.4
CC(C)CC(=O)Nc1nc2ccc(S(=O)(=O)N3CCOCC3)cc2s1	none
Nc1c(C(=O)C2CC2)sc2nc3c(cc12)CCC3	NF-kB expr up 5.43, STAT1 act 162.1 | STAT1 activ conf 189.3 | NFkB act STAT1ct 134.9 | STAT3 act 2 inactive
Cc1csc(NC(=O)C2COc3ccccc3O2)n1 (stereo not given)	APP 5'UTR act 149, STAT1 act 160 | STAT1 activ conf 198 | NFkB act STAT1ct inactive | STAT3 act 2 inactive
O=c1cc(-c2ccc(O)cc2)oc2ccccc12	STAT1 act 153.7 | STAT1 activ conf 153.5 | NFkB act STAT1ct inactive | STAT3 act 2 124.8
Nc1c(-c2ccsc2)cnc2ncnn12	none
Cc1cnc(NC(=O)Nc2ccc(Cl)cc2)s1	NF-kB expr up 25.6, STAT1 act 296.5 | STAT1 activ conf 281.6 | NFkB act STAT1ct 138.0 | STAT3 act 2 141.5
Cc1ccc(C)c(N2CCN(c3cnn(-c4nc5ccccc5s4)c(=O)c3Cl)CC2)c1	STAT1 act 156 | STAT1 activ conf 182 | NFkB act STAT1ct inactive | STAT3 act 2 inactive
Cc1cccc(C(=O)n2c(=S)nc3ccccn32)c1	FLuc inhib CS 91, NF-kB expr up 4.4, STAT1 act 192 | STAT1 activ conf 430 | NFkB act STAT1ct 185 | STAT3 act 2 127
O=C(Cc1ccc([N+](=O)[O-])cc1)N1N=C(C2CC2)CC1(O)C(F)(F)F (stereo not given)	none
Cc1nc(=O)c(-c2ccccc2)c(C)n1CCO	none
COc1ccc(OCC(=O)Nc2nc3ccc(NC(C)=O)cc3s2)cc1	none
Cc1nc2ccccc2c2oc(C(=O)N3CCc4ccccc43)cc12	none
O=[N+]([O-])c1ccc2sc(SCc3nc4ccccn4c3Br)nc2c1	none
CC(C)=CC[N+]1(C)CCCCC1	none
CCC(C)(C)NC(=O)C(c1ccc(C)cc1)N(Cc1ccco1)C(=O)CCC(=O)Nc1nccs1 (stereo not given)	none
C=CCSc1nnc2c(n1)[nH]c1c(C)cccc12	STAT1 act 154.2 | STAT1 activ conf 176.0 | NFkB act STAT1ct inactive | STAT3 act 2 inactive
CC1CC1C(=O)Nc1nc(-c2ccccn2)cs1 (stereo not given)	none
Cc1ccc(NC(=O)Cn2ccc([N+](=O)[O-])n2)cc1Cl	none
COc1ccc(Nc2nc(-c3cccs3)cs2)c(OC)c1	NF-kB expr up 7, STAT1 act 164 | STAT1 activ conf 216 | NFkB act STAT1ct 139 | STAT3 act 2 118
CC(C)(C)c1csc(NC(=O)c2ccncc2)n1	none
Nc1nc(-c2ccc3ccccc3c2)cs1	NF-kB expr up 6.3, STAT1 act 169.0 | STAT1 activ conf 195.0 | NFkB act STAT1ct 134.3 | STAT3 act 2 inactive
Brc1ccc(-c2nnc(-c3ccccc3Br)o2)cc1	APP 5'UTR act 169, STAT1 act 164 | STAT1 activ conf 216 | NFkB act STAT1ct 138 | STAT3 act 2 inactive
Cc1cc(C(=O)CN2C(=O)c3ccccc3C2=O)c(C)n1Cc1cccs1	FLuc inhib CS 62.0, STAT1 act 161.0 | STAT1 activ conf 192.7 | NFkB act STAT1ct inactive | STAT3 act 2 inactive
Clc1ccc(-c2cnn3c(-c4ccncc4)ccnc23)cc1	FLuc inhib CS 67.9, APP 5'UTR act 221.2, NF-kB expr up 3.59, STAT1 act 156.9 | STAT1 activ conf 236.7 | NFkB act STAT1ct inactive | STAT3 act 2 inactive
CC(C)NS(=O)(=O)c1ccc(OCC(=O)Nc2ccc(F)cc2)cc1	none
Cn1cc(-c2nnc(-c3ccccc3)o2)c2ccccc21	FLuc inhib CS 59.1, NF-kB expr up 5.18, STAT1 act 158.7 | STAT1 activ conf 258.3 | NFkB act STAT1ct inactive | STAT3 act 2 129.5
